Source: ChEMBL document CHEMBL1122364, “Preparation of 2-amino-4(3H)-oxopyrimido[5,4-b] [1,4]thiazines (5-thiapterins) and their evaluation as cofactors for phenylalanine hydroxylase” (J Med Chem, 1983)

Biological target: T1, Phenylalanine-4-hydroxylase (Rattus norvegicus, UniProt P04176)
T1 sequence (P04176 whole entry): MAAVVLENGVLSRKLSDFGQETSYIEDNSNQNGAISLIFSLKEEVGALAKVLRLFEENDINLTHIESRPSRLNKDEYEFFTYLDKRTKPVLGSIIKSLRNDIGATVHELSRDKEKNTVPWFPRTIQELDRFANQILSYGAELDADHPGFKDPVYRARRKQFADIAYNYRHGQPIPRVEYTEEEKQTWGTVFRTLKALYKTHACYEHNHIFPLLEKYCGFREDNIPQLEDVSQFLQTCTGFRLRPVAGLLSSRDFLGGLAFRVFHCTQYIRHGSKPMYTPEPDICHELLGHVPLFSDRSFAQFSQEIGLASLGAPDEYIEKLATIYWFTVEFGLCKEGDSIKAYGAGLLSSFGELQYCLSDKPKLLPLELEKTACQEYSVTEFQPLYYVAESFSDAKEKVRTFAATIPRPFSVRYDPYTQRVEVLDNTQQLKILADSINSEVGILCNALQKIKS
Assay: Tested for competitive binding inhibition against phenylalanine hydroxylase in rat liver
Outline: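 Initial rate of tyrosine formation followed at 25 °C as the rise in absorbance at 275 nm. The cofactor was 6-MePH₄ at 12.5–50 μM.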

Row | Ki | SMILES
1 | 125 µM | CC1CNc2nc(N)nc(O)c2[S+]1[O-] (stereo unspecified)
2 | 0.2 µM | Nc1nc2c(c(=O)[nH]1)SC(c1ccccc1)CN2 (stereo unspecified)
3 | 36 µM | CC1CNc2nc(N)[nH]c(=O)c2S1 (stereo unspecified)

More lines, now with the values behind:

Row | SMILES | Ki
4 | Nc1nc(O)c2c(n1)NCC[S+]2[O-] (stereo unspecified) | 400 µM
5 | Nc1nc(O)c2c(n1)NCCS2 | 85 µM
6 | Nc1nc(O)c2c(n1)SCC(c1ccccc1)N2 (stereo unspecified) | 500 µM
7 | Nc1nc(N)c(Sc2ccccc2)c(O)n1 | 4.7 µM
8 | Nc1nc(O)c2c(n1)NCC(c1ccccc1)[S+]2[O-] (stereo unspecified) | 7 µM

System: not listed separately
Assay: Michaelis-Menten constant was determined for the compound

Row | Km | SMILES
9 | 40 µM | CC1CNc2nc(N)[nH]c(=O)c2N1 (stereo unspecified)
10 | 3 µM | Nc1nc(O)c2c(n1)NCC(c1ccccc1)N2 (stereo unspecified)
11 | 130 µM | Nc1nc(O)c2c(n1)NCCN2
